This is a sample that favours compounds with a hit; in the whole collection about 4.9% have one here.
HSF1 inh: HSF1 inhibition. AID 2098. 300,000 compounds, 0.77% hits. activity change, negative = inhibition, % at 7.5 µM (by protocol). NIH3T3-HGL HSE-luciferase, MG132-induced, luminescence 8 h; active compounds read low;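 active means more than half of replicate wells show activity change below -50%, luminescence cut by over half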;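 further: luciferase reports HSF-1 transcriptional activity via heat shock element; 0% = median of DMSO wells and -100% = zero luminescence signal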
Lipid droplet: modulators of hepatic lipid droplet formation. inhibition, % at 6.5 µM. AML12 mouse hepatocytes, oleate lipid droplets, BODIPY imaging. 240,000 compounds, 0.4% hits. AID 1656;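 active means lipid droplet intensity inhibited by at least 50%, with more than 500 cells counted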
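System: AML12 hepatocytes (mouse). Probe or stimulus: oleic acid at 100 µM to induce lipid droplet formation. Times: overnight treatment with compound plus oleate. Detection: Image-based BODIPY and DAPI two-channel analysis. Evaluation: percent inhibition of filter-corrected integrated lipid droplet intensity per well.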
PHOSPHO1 inh: blocks human PHOSPHO1 phosphatase activity; AID 1565; 290,000 compounds, 1.1% hits; inhibition, % at 13.3 µM; Q8TCT1; recombinant PHOSPHO1, absorbance phosphatase assay; in the data active means inhibition above about 60%
Target sequence (Q8TCT1 whole entry, looked up): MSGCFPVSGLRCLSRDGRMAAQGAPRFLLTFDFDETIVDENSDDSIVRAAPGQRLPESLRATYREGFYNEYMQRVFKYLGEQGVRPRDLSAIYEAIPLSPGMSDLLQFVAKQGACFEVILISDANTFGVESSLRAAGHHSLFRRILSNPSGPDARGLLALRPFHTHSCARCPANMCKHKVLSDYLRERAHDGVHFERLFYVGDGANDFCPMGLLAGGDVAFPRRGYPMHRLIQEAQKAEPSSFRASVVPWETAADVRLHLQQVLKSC
CHT allo act: allosteric activators of human choline transporter CHT. Q9GZV3. CHT-expressing cells, membrane potential dye, choline EC20; active compounds read high; LV-AA mutant CHT in HEK293 cells. B-score at 10 µM. 310,000 compounds, 0.49% hits;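 active means initial fluorescence not abnormally high and integrated response B-score, plate-corrected, over 3 SD above library mean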
HSF1 activator: increases HSF-1 driven luciferase reporter signal; NIH3T3-HGL HSF-1 luciferase reporter, MG132, 8 h; 100% = twice DMSO control signal; activation, % at 9 µM; 300,000 compounds, 1.7% hits; AID 504408;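 active means mean replicate activation of at least 50% with a set share of replicates each reaching 50%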;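 further: 0% = median of the neutral control wells and 100% = twice that signal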
CHT block: inhibits the human high affinity choline transporter | Q9GZV3 | CHT-expressing cells, membrane potential dye, choline response; active compounds read low | B-score at 10 µM | 310,000 compounds, 0.86% hits;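 active means B-score over 3 SD under the library average, and starting fluorescence ratio not unusually high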;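 further: choline stimulus applied at its EC90 after an EC20 pre-addition; B-score computed on integrated fluorescence ratio after choline addition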
* = called active by the depositor; i = inactive; . = not tested or not shown.

SMILES	HSF1 inh	Lipid droplet	PHOSPHO1 inh	CHT allo act	HSF1 activator	CHT block
COc1ccc(Cl)cc1N(CC(=O)Nc1ccc2c(c1)OCO2)S(C)(=O)=O	8	.	69*	i	15	i
COc1cccc(N2CCN(S(=O)(=O)c3cc4c(cc3C)N(C)CCO4)CC2)c1	34	-15	33	i	55*	i
O=C(N/N=C/c1ccccc1[N+](=O)[O-])c1ccc(COc2ccccc2-c2ccccc2)cc1	3	-8	-67	i	14	i
Cc1cccc(OCC(=O)Nc2nccs2)c1C	28	7	28	i	56*	i
Cc1ccc(CN(C)C(=O)C2CCC(=O)N(CCc3ccccc3)C2)o1 (stereo not given)	114	-10	3	.	195*	.
CCCCN1C(=O)/C(=C2\SC(N3CCCCC3)=NC2=O)c2ccccc21	36	.	29	i	51*	i
COc1ccc(C(=O)NNC(=O)C(=O)NCc2ccccc2)cc1	7	2	4	i	37	i
O=C(NCc1cccnc1)/C(=C/c1ccc(-c2ccc(Cl)cc2)o1)S(=O)(=O)c1ccccc1	69	.	20	i	87*	i
C=CCN1C(=O)C2(NNc3ccccc3O2)c2ccccc21 (stereo not given)	6	0	87*	i	6	i
Cc1ccc(NC(=O)c2ccc3c(c2)C(=O)N(Cc2cccnc2)C3=O)c(C)c1	-5	-14	61*	i	12	i
CCN(CC)C(=S)Sc1c(-c2ccccc2)c2cc(Cl)ccc2[nH]c1=O	8	-10	88*	i	-1	i
O=C(Nc1nc2ccccc2s1)Nc1ccc(F)cc1F	36	0	.	i	50*	i
CCn1c(CSCc2ccc(C)cc2)nnc1SCC(=O)N1CCN(c2ccccc2)CC1	11	8	52	i	-2	i
CCOCCOc1nc2c(c(=O)n(C)c(=O)n2C)n1Cc1ccc(C)cc1	-4	-6	-1	i	18	i
Cc1cc(C)nc(S/C=C/C(=O)c2ccccc2F)n1	150	-16	3	i	189*	i
CCCCCCCCCCCCC(=O)CCCCC(=O)O	-2	3	40	i	8	i
O=C(OCn1ncc(Cl)c(Cl)c1=O)c1ccc(C(F)(F)F)cc1	9	.	4	.	27	.
Cc1c(-c2csc(N)n2)c2ccccc2n1C	13	-20	9	i	9	i
O=C(NN/C(=N/S(=O)(=O)c1ccc(Cl)cc1)c1ccccc1)c1ccc(O)cc1	33	15	-21	i	60*	i
O=[N+]([O-])c1cccc(-c2ccc(C(=S)N3CCN(c4ccccc4)CC3)o2)c1	3	-7	32	i	3	i
CCS(=O)CCSC(=N)N (stereo not given)	-11	10	-7	i	3	i
O=C(NC1CCCC1)C(c1ccc(O)cc1)N(CC1CCCO1)C(=O)C1COc2ccccc2O1 (stereo not given)	0	.	1	i	4	i
CCCCOc1ccc(C2C(=O)N(C3CCCCC3)CC(=O)N2CC2CCCO2)cc1 (stereo not given)	-54*	.	13	i	-63	i
CC(=O)c1cccc(NC(=O)c2ccc(N(Cc3ccccc3C)S(C)(=O)=O)cc2)c1	8	36	-3	i	24	i
Cc1ccc(S(=O)(=O)NCCC(=O)Nc2ccncc2)cc1C	4	.	.	i	-4	i
CC(=O)Nc1ccc(S(=O)(=O)NNC(=S)NCc2ccco2)cc1	-4	-1	37	i	0	i
N#CCSc1nc2ccc(N3CCCCC3)cc2c(=O)n1Cc1ccccc1	8	.	67*	i	4	i
CC(=O)c1cccc(CN2CCC(CO)(CCOc3ccccc3)CC2)c1	4	-2	.	i	7	i
Oc1ccc(N=Cc2ccc(OCc3ccccc3)cc2)cc1	40	-4	31	i	65*	i

Screening results as filed in PubChem.
